Assay outcomes as filed in PubChem.
A selection: hits, their analogues and other compounds. The true share with any hit is near 2.3%.
SUMO1-SIM PPI: modulators of SUMO1 protein-protein interactions, primary screen, biochemical, uHTS; Small ubiquitin-related modifier 1 (Homo sapiens), P63165; SUMO1 binding to a labelled peptide, TR-FRET, 1 h; inhibition, % at 20 µM; actives 0.33% (n = 360,000); in the data active means inhibition above about 37%
LMPTP block: LMPTP phosphatase inhibitors, primary screen, biochemical, fluorescence intensity, uHTS; recombinant LMPTP-A, OMFP fluorogenic substrate; inhibition, % at 20 µM; AID 651560, 2012; actives 0.22% (n = 360,000); Low molecular weight phosphotyrosine protein phosphatase (Homo sapiens), P24666;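 active means compounds that cut the enzyme signal by at least half of the control window in the single-dose screen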;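 further: plate controls were DMSO wells with enzyme plus substrate for no effect and substrate without enzyme for full effect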
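Test system: LMPTP-A, protein tyrosine phosphatase of low molecular weight; Input: 0.625 nM enzyme; Incubation: 50 min dark incubation at room temperature; Signal: endpoint fluorescence intensity from OMFP dephosphorylation; Read-out basis: % inhibition versus control wells.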
Rpn11 inh: Rpn11 (PSMD14) deubiquitinase inhibitors, primary screen, biochemical, fluorescence polarization, uHTS; human 26S proteasome, Ub4-pepOG fluorescence polarization; 20S core pre-blocked with epoxomicin; inhibition, % at 20 µM; actives 0.59% (n = 360,000);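 active means inhibition at 20 µM, scaled to each plate's controls, above about 33%, limit read from the data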
DNMT1 block: human DNMT1 methyltransferase inhibitors, primary screen, biochemical, molecular beacon, fluorescence, HinP1I cleavage, uHTS; inhibition (reported as % activation of signal), % at 10 µM; DNA (cytosine-5)-methyltransferase 1 (Homo sapiens), P26358; actives 0.83% (n = 360,000); in the data active means inhibition above about 50%
Target sequence (P26358 504-1616 limits assumed): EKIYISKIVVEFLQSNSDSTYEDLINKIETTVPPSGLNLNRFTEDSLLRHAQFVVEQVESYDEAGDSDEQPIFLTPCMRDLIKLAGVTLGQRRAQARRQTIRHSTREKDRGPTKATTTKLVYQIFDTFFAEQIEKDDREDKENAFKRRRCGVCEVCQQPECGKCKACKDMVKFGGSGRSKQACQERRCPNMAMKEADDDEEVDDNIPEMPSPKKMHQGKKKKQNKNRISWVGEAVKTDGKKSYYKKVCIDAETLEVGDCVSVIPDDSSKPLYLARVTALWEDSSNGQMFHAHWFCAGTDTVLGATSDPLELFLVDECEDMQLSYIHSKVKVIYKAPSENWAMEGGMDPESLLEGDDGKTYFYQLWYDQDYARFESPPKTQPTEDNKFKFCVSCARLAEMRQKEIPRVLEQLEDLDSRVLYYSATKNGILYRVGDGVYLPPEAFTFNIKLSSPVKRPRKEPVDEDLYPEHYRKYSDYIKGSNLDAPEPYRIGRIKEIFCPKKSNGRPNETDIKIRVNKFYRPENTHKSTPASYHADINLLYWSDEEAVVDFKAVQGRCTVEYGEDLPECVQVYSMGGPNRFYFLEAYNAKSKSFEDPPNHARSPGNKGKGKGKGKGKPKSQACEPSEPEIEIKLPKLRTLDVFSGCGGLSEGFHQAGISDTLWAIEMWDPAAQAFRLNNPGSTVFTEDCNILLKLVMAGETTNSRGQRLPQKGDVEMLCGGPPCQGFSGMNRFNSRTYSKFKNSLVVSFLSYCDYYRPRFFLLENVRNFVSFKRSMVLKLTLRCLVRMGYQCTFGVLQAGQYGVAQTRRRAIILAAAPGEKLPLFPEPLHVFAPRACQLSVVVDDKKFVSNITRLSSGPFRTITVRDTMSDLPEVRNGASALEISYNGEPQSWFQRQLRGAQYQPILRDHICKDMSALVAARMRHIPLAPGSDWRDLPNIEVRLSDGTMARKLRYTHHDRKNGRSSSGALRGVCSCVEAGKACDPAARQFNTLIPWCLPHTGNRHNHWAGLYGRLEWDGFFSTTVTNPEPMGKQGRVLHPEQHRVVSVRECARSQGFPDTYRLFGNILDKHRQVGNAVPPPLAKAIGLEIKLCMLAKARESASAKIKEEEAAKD
STEP inh: STEP phosphatase inhibitors, primary screen, biochemical, fluorescence intensity, uHTS. Tyrosine-protein phosphatase non-receptor type 5 (Homo sapiens), P54829. recombinant STEP, OMFP fluorogenic substrate. inhibition, % at 20 µM. actives 0.25% (n = 360,000);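 active means inhibition at 20 µM, scaled per plate between control wells, above about 37%, limit read from the data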;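 further: 0% = DMSO with enzyme and substrate and 100% = substrate only without enzyme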
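System: STEP (striatal-enriched tyrosine phosphatase) enzyme, cell-free; medium: Bis-Tris pH 6.0 buffer with DTT, detergent; dosing: 20 µM, 1% DMSO; times: reaction 20 min, ambient temperature; detection: fluorescence, 480/540 nm; read-out basis: normalized % inhibition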
Scp-1 inhibitor: Scp-1 phosphatase inhibitors, primary screen, biochemical, colorimetric, uHTS; inhibition, % at 20 µM; Recombinant Scp1, phosphopeptide, malachite green phosphate absorbance; actives 0.88% (n = 340,000); Carboxy-terminal domain RNA polymerase II polypeptide A small phosphatase 1 (Homo …;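 active means inhibition above about 50% at 20 µM, limit read from the data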;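 further: plate controls were DMSO wells with enzyme for no effect and wells lacking enzyme for full effect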
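System: SCP-1 catalytic domain; Reagent: Phospho 17-mer peptide substrate; Doses: one concentration, 20 µM, with 1.0% DMSO; Incubation: 45 min room-temperature reaction, 5 min colour, 30 min stabiliser; Signal: Phosphate-binding colour reagent, absorbance read at 630 nm.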
Rpn11 inh conf: Rpn11 (PSMD14) deubiquitinase inhibitors, confirmation, biochemical, fluorescence polarization, single concentration | shares compounds with Rpn11 inh | purified human 26S proteasome, Ub4-pepOG fluorescence polarization; proteasome pretreated with epoxomicin | inhibition, % at 20 µM | actives 29% (n = 1,900)
MMP-2 inh: MMP-2 enzyme inhibition, confirmation, counter-screen for RPN11 inhibitor project, biochemical, fluorescence, single concentration; shares compounds with Rpn11 inh; actives 4% (n = 1,900); recombinant MMP-2, FRET peptide cleavage fluorescence; inhibition, % at 20 µM;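 further: human MMP-2 activated beforehand with APMA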
Thrombin FP: bovine thrombin protease inhibition, confirmation, counter-screen for Rpn11 inhibitor project, biochemical, fluorescence polarization, single concentration. AID 602333, 2012. bovine thrombin cleavage of Ub4-pepOG. inhibition, % at 20 µM. shares compounds with Rpn11 inh. actives 13% (n = 1,900);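 active means mean inhibition at least 40% at 20 µM, or signal 3 deviations below plate average, so some actives read negative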;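 further: plate controls were thrombin with DMSO for no effect and buffer wells lacking thrombin for full effect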
The depositor's hits bear a star; i = inactive; . = not tested or not shown. Unless noted, no stated cut-off is given here; in the data, active means inhibition above about 40%; inactive means the rest.

SMILES	SUMO1-SIM PPI	LMPTP block	Rpn11 inh	DNMT1 block	STEP inh	Scp-1 inhibitor	Rpn11 inh conf	MMP-2 inh	Thrombin FP
CC1=C(C(=O)OC(C)C)C(c2ccc(C)o2)C(C(=O)OC(C)C)=C(C)N1	1	5	4	1	0	-4	.	.	.
CCN1CCN(c2nc3c(c(=O)[nH]c(=O)n3C)n2CCSc2nc3ccccc3s2)CC1	-2	-1	2	1	-1	-5	.	.	.
COc1ccc(-c2nnc(SCC(=O)NCc3cccs3)n2C(C)C)cc1	1	-1	39*	-8	5	5	10	-10	-1
COc1ccccc1NC(=O)CSc1nc(N)c(C#N)cc1C#N	-8	-1	50*	-2	-3	1	71*	-26	47*
Cc1ccc(S(=O)(=O)N2C[C@H]3N(C(=O)OC(C)C)N(C(=O)OC(C)C)C[C@H](OC(=O)Nc4cccs4)[C@@]3(O)C2)cc1	5	2	0	-1	1	.	.	.	.
Cc1cccc(C)c1NC(=O)C(c1ccccc1)N1CCN(C/C=C/c2ccccc2)CC1 (centres undefined)	-1	-2	7	-14	-5	.	.	.	.
Cc1nnn(-c2nonc2N)c1C(=O)NNC(=O)c1ccc(Cl)c(Cl)c1	4	0	53*	3	-2	-5	0	0	4
COc1cc(C#Cc2ccc3cc(CCO)oc(=O)c3c2)cc(OC)c1	-19	0	7	-12	-2	-6	.	.	.
O=C(CCc1nc2ccccc2c(=O)[nH]1)NNC(=O)c1ccc(Cl)cc1	1	-1	4	2	-2	-4	.	.	.
Cc1cc(F)ccc1S(=O)(=O)N(CC(=O)N1CCOCC1)CC(=O)N1CCOCC1	10	1	0	7	-1	1	.	.	.
Cc1c(Br)c([N+](=O)[O-])nn1C(C)C(=O)N1CCc2ccccc2C1 (centres undefined)	-13	0	7	-2	1	-2	.	.	.
CCn1cc(C(=O)O)c(=O)c2cc(F)c(N3CCN(S(=O)(=O)c4ccc(NC(=O)OC)cc4)CC3)cc21	5	49	31	-4	1	-5	.	.	.
CC(CSc1nc2ccccc2s1)Cn1c(N2CCCC2)nc2c1c(=O)[nH]c(=O)n2C (centres undefined)	4	-2	34*	3	-3	-8	11	37	8
CCN(CC)S(=O)(=O)c1cc(C)ccc1SC	4	-1	28*	3	0	-21	-3	-21	2
CC(=O)c1c(C)[nH]c(C(=O)OCC(=O)Nc2cccc(S(=O)(=O)N(C)C)c2)c1C	4	0	0	1	-1	1	.	.	.
COc1ccc(C(=O)N2C(=S)NC(=O)/C2=C\c2ccc(C)cc2)cc1	-1	4	63*	-2	3	6	107*	20	75*
CCCc1cc(=O)[nH]c(SCC(=O)N2N=C(c3ccc(Cl)cc3)CC2c2ccco2)n1 (centres undefined)	6	2	37	-2	13	3	.	.	.
COc1cc(/C=C2/SC(=S)N(c3c(C)n(C)n(-c4ccccc4)c3=O)C2=O)ccc1O	-33	1	100*	-4	2	-9	63*	-10	43*
N#Cc1ccccc1Cn1cc(/C=N/Nc2ccc([N+](=O)[O-])cn2)c2ccccc21	-16	4	60*	0	-3	3	34	-15	2
CN(C)c1ccc(C(=O)OCC#CCSc2nnc(-c3cccc4ccccc34)o2)cc1	-51	3	1	-2	2	-8	.	.	.
CCN(CC)CCOC(=O)c1ccc(N/C=C(/C#N)c2nc(-c3cc4ccccc4oc3=O)cs2)cc1	-63	30	82*	50*	52*	-5	52*	i	60*
COCC(C)n1c(SC(C)C(=O)NC2CCCCC2C)nc2ccccc2c1=O (centres undefined)	-2	0	10	1	1	-5	.	.	.
COC(=O)c1sc2nc(CN3CCN(c4ccc(OC)cc4)CC3)[nH]c(=O)c2c1C	0	2	15	3	-3	-10	.	.	.
CCOC(=O)c1c(NC(=O)c2cc(-c3ccc(O)cc3)on2)sc(C(C)=O)c1C	24	-2	171*	23	-2	-7	-14	-32	-6
CC(C)(C)c1ccc(Oc2ccc(N)cn2)cc1	2	1	56*	-9	2	-3	-11	-27	-21
SMILES	SUMO1-SIM PPI	LMPTP block	Rpn11 inh	DNMT1 block	STEP inh	Scp-1 inhibitor	Rpn11 inh conf	MMP-2 inh	Thrombin FP
COC(=O)c1ccc(CSc2ncnc3c2sc2nc(N4CCOCC4)c4c(c23)CCCC4)o1	-105	4	41*	34	8	39	24	19	-3
COC(=O)c1c(NC(=O)c2ccc(S(=O)(=O)N3CC(C)OC(C)C3)cc2)sc2c1CCN(C)C2 (centres undefined)	-23	1	69*	22	4	.	93*	-50	35
CCCCCCC(=O)N1CCN(c2cc3c(cc2F)c(=O)c(C(=O)O)cn3CC)CC1	-1	7	-1	3	5	-6	.	.	.
CCCCCCN1C[C@H](O)[C@@H](n2cc(C3CC3)nn2)C[C@@H]1c1ccc(OC)cc1	3	0	6	-2	1	.	.	.	.
CCOC(=O)c1nnc(-c2ccccc2)o1	0	-1	-22	3	0	-3	.	.	.
CC(=O)CSc1nsc(SCC(C)=O)c1C#N	24	17	46*	-10	1	5	16	50*	15
CCOc1ccc(NC(=O)CN(C)C(=O)Cn2cnc3c2c(=O)n(C)c(=O)n3C)cc1OCC	3	0	3	0	-1	2	.	.	.
CCc1nc2ccc(C(=O)N(C)CCN(C)C)cn2c1N(C)CCC(C)C	-7	-1	-6	0	0	.	.	.	.
CC1Nc2ncnc(N3CCc4ccccc4C3)c2N(Cc2ccc(Cl)cc2)C1=O (centres undefined)	4	0	43*	-7	-2	3	31	4	15
